Most compounds without a hit are left out; they make up all but 0.72% or so of the library.
bIAP act – bovine intestinal alkaline phosphatase activators, primary screen, biochemical, bovine IAP, CDP-star luminescence. AID 1016, 2008. activation factor at 20 µM. 200,000 compounds, 0.17% hits. alkaline phosphatase, intestinal [Bos taurus]. purified bovine IAP, 30 min; hits give high values; fold of DMSO-control signal, blank-subtracted;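 active = activation factor of 2 or more at 20 µM, a signal rise over negative controls twice the positive control's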
hIAP act – human IAP activators, primary screen, biochemical, luminescence, uHTS; Intestinal-type alkaline phosphatase (Homo sapiens), P09923; purified human IAP, CDP-Star luminescence, 30 min; hits give high values; 1 = vehicle-only enzyme, 0 = enzyme-free background; activation factor at 10 µM; 330,000 compounds, 0.16% hits; AID 2524, 2010;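 active = activation factor of the enzyme at least 2-fold when tested at 20 µM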
Target sequence (P09923 whole entry, looked up): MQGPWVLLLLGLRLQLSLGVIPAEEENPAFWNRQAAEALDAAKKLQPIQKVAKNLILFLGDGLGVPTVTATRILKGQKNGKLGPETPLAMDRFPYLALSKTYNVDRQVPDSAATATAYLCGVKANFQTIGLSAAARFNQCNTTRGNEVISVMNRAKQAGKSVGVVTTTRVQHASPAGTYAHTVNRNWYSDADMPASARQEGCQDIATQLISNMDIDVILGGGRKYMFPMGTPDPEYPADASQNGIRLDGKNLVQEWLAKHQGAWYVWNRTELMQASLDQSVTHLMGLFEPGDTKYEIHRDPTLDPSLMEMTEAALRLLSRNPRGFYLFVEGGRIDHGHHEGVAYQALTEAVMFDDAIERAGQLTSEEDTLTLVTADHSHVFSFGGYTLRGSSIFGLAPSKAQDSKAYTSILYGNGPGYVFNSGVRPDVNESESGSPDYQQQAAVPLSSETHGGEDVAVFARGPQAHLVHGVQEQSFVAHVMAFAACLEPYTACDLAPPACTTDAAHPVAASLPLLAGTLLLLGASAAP
hIAP inh – human IAP inhibitors, primary screen, biochemical, luminescence, uHTS; Intestinal-type alkaline phosphatase (Homo sapiens), P09923; AID 2544, 2010; 330,000 compounds, 0.12% hits; inhibition, % at 10 µM; purified IAP, CDP-Star luminescence, 30 min;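 active = inhibition reaching a set limit with compound at 10 µM in the primary screen, cut at about 35% in these data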;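 also: plate controls were DMSO wells with enzyme for no effect and no-enzyme buffer wells for full effect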
mIAP block – inhibitors of mouse IAP, primary screen, biochemical, luminescence, uHTS; purified mouse IAP, CDP-Star luminescence, 30 min; inhibition, % at 10 µM; 330,000 compounds, 0.2% hits; AID 2806, 2010;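 active = inhibition of at least 40% at 10 µM in the primary screen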;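 also: plate controls were DMSO with enzyme for no effect and no enzyme wells for full effect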
bIAP inh – bovine intestinal alkaline phosphatase inhibitors, primary screen, selectivity assay for TNAP inhibitor project, biochemical, bovine IAP, CDP-star luminescence | alkaline phosphatase, intestinal [Bos taurus] | purified bovine IAP, 30 min | inhibition, % at 20 µM | 190,000 tested, under 10 active;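 active = over 50% inhibition of intestinal alkaline phosphatase at 20 µM in the single-dose screen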
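Assay system: bovine IAP enzyme; medium: DEA buffer 100 mM, pH 9.8, with MgCl2 1.0 mM, ZnCl2 0.02 mM; doses: 20 µM single dose; incubation: enzyme reaction for 30 min at room temperature; detection: CDP-star luminescence signal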
mIAP activ – activators of mouse IAP, primary screen, biochemical, luminescence, uHTS | intestinal alkaline phosphatase [Mus musculus] | muIAP, CDP-Star luminescence, 30 min; hits give high values; 1 = vehicle-only enzyme signal, 0 = enzyme-free wells | activation factor at 10 µM | 330,000 compounds, 0.24% hits | AID 2805, 2010;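 active = activation factor of at least 2 at 20 µM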
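Assay system: mouse IAP enzyme; Reagent: CDP-Star chemiluminescent phosphatase substrate; Compound: DMSO-dissolved test compounds; Incubation: 30 min, room temperature; Technique: luminescence from enzymatic CDP-Star hydrolysis; Controls: DMSO-only wells and no-enzyme negative control.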
Active calls of the source: *; nt = not tested or not shown.

SMILES | bIAP act | hIAP act | hIAP inh | mIAP block | bIAP inh | mIAP activ
N#Cc1cc2cc3c(cc2nc1NCCNC(=S)NCCCN1CCOCC1)OCO3 | 1.2 | 1.1 | -9 | 4 | -22 | 0.96
C#CCOCCOCCOCCNc1nc(N2CCN(C(=O)CCCCCCCCCCNC(=O)[C@@H](CCSC)n3cc(CCO)nn3)CC2)nc(N2CCN(C(=O)CCCCCCCCCCNC(=O)[C@H](CCSC)n3cc(CCO)nn3)CC2)n1 | nt | 0.88 | 12 | -164 | nt | 2.6*
CC(C)CNC(=S)NC1CC2CCCC(C1)N2Cc1cccs1 (centres undefined) | 1.1 | 0.99 | 1 | -163 | -14 | 2.6*
Cc1cccc(NC(=S)NCCSc2ccc(Cl)cc2)c1 | 0.6 | 1.1 | -14 | -123 | 40 | 2.2*
O=C(COc1cc(Cl)c(Cl)cc1Cl)NC(=O)Nc1ccc2c(c1)OCCO2 | 2.6* | 1 | 0 | -4 | -164 | 1
CCC(C)(C)NC(=O)C(c1cccs1)N(C(=O)c1ccn[nH]1)c1cccc(OC)c1 (centres undefined) | 2.1* | 0.94 | 6 | -4 | -106 | 1
CC(C)n1c(C(O)c2ccc3c(c2)OCO3)nc2ccccc21 (centres undefined) | 2.6* | 0.88 | 12 | 0 | -165 | 1
O=C(NCc1ccc(Cl)cc1Cl)C1CCN(S(=O)(=O)c2ccc3c(c2)OCCCO3)CC1 | 0.8 | 1.6 | -63 | -162 | 19 | 2.6*
O=C(Nc1nncs1)C1CC(=O)N(CCc2ccc(F)cc2)C1 (centres undefined) | nt | 1.1 | -6 | -10 | nt | 1.1
Cc1ccc(C(CNS(=O)(=O)c2ccc(Cl)cc2)N2CCN(C)CC2)cc1 (centres undefined) | nt | 0.84 | 16 | 11 | nt | 0.89
C/C(N)=C(/C#N)C(=O)CSc1nnc(COc2ccccc2Cl)o1 | 2.1* | 0.91 | 9 | 11 | -108 | 0.89
COC(=O)Nc1ccc(S(=O)(=O)Nc2ccc(O)cc2)cc1 | 2.4* | 1.1 | -5 | 12 | -142 | 0.88
N#Cc1sc2nc(-c3ccccc3)cc(-c3ccco3)c2c1N | 0.9 | 0.96 | 4 | 48* | 11 | 0.52
Cc1ccc(NS(=O)(=O)c2cccc(C(=O)NCC(c3ccc(F)cc3)N3CCOCC3)c2)cc1 (centres undefined) | nt | 0.99 | 1 | 1 | nt | 0.99
Cc1ccc(C)c(N=Cc2cc3c(cc2[N+](=O)[O-])OCO3)c1 | 0.9 | 0.96 | 4 | 33 | 8 | 0.67
Cc1ccc(NC(=O)c2ccc3snnc3c2)cc1C | nt | 1 | -2 | 7 | nt | 0.93
COc1ccc(Oc2nc(-c3cccnc3)nc3ccccc23)cc1 | nt | 0.91 | 10 | 4 | nt | 0.96
N#C/C(=C(/O)COC(=O)CSc1ccc2ccccc2c1)c1nc2ccccc2[nH]1 | 0.6 | 2.4* | -143 | 22 | 43 | 0.78
C=CCn1c(=O)/c(=C\c2ccccn2)s/c1=C(/C#N)C(=O)NCC1CCCO1 (centres undefined) | 1.1 | 0.92 | 8 | 7 | -6 | 0.93
COc1ccc(N2CC(NS(=O)(=O)c3cccs3)CC2=O)cc1OC (centres undefined) | nt | 1.1 | -8 | 4 | nt | 0.95
CC(=O)c1cccc(NC(=O)NC2CCCCCCC2)c1 | nt | 1.2 | -23 | -18 | nt | 1.2
CC[C@H](C)[C@@H](C(=O)NCCCCCCCCCCC(=O)N1CCN(C(=O)OC(C)(C)C)CC1)n1cc(CCCCCNC(=O)OC(C)(C)C)nn1 | nt | 0.99 | 0 | -150 | nt | 2.5*
S=C(Nc1cccc(Cl)c1)NC1CC2CCCC(C1)N2C1CCCC1 (centres undefined) | 1 | 1 | -4 | -120 | -1 | 2.2*
O=C1/C(=C\c2ccc(O)cc2)SC(=S)N1c1cccnc1 | 0.7 | 0.75 | 25 | 19 | 26 | 0.81
Cc1ccc(N2CC(C(=O)NCc3n[nH]c(=O)c4ccccc34)CC2=O)cc1 (centres undefined) | nt | 0.97 | 2 | 3 | nt | 0.97
SMILES | bIAP act | hIAP act | hIAP inh | mIAP block | bIAP inh | mIAP activ
CC(O)CNc1nc2ccccc2n1-c1ncnc2sc3c(c12)CCC3 (centres undefined) | 2.1* | 1.1 | -8 | -44 | -105 | 1.4
COc1cccc(N2CCN(CC(=O)N3CCN(S(=O)(=O)c4ccc(Cl)cc4)CC3)CC2)c1 | nt | 0.77 | 23 | -4 | nt | 1
COc1cccc2c1NC(C(=O)O)C1CC=CC21 (centres undefined) | 0.9 | 1.1 | -7 | 57* | 12 | 0.43
CCCc1cc(C(=O)Nc2nccs2)cs1 | 0.9 | 1 | -4 | 66* | 12 | 0.34
FC(F)(F)c1cccc(NC(=S)NCc2ccc(Cl)cc2)c1 | 0.9 | 1.1 | -6 | -170 | 10 | 2.7*
Cn1c(=O)c2c(nc(SCC(=O)NCC3CCCO3)n2Cc2ccc(F)cc2)n(C)c1=O (centres undefined) | 1 | 0.94 | 6 | 4 | -4 | 0.96
COc1ccc(NC(=O)Nc2ccc3c(c2)C(=O)N([C@H](C)CO)C[C@H](C)[C@@H](CN(C)S(=O)(=O)c2ccccc2)O3)cc1 | nt | 0.92 | 8 | -231 | nt | 3.3*
COc1cccc(CN2CCNC(=O)C2CC(=O)NCCN2CCCCC2=O)c1 (centres undefined) | nt | 0.92 | 8 | -5 | nt | 1
O=C(/C=C/c1ccco1)N(c1ccccn1)c1ccccn1 | 1 | 1.1 | -5 | 45* | -1 | 0.55
S=c1[nH]nc(-c2ccccc2Cl)n1Cc1ccccc1 | 0.9 | 1.1 | -7 | 6 | 8 | 0.94
Cc1ccc(C(=O)N/C(=C/c2ccc(Cl)cc2)C(=O)Nc2cccc(C(=O)O)c2)cc1 | 2.2* | 0.79 | 21 | -8 | -119 | 1.1
CCn1ncc(/C=N\NC(=O)c2ccc3c(c2)c(C)c(C)n3Cc2ccccc2)c1C | 4.5* | 0.9 | 10 | -240 | -347 | 3.4*
COc1cc(CNCCN2CCOCC2)ccc1OCc1ccc(Cl)cc1Cl | 1.1 | 1.1 | -6 | 5 | -11 | 0.95
S=C(NCc1cccs1)Nc1cc(Cl)cc(Cl)c1 | nt | 1.1 | -10 | -300 | nt | 4*
O=C(CN1CCN(S(=O)(=O)c2ccc(Br)cc2)CC1)N/N=C/c1ccccc1C(=O)O | nt | 1.3 | -26 | 6 | nt | 0.94
CC(=O)Nc1ccc(S(=O)(=O)Nc2ccccc2C(=O)N2CCCCCC2)cc1 | nt | 1 | 0 | 4 | nt | 0.96
Cc1ccc(NC(=S)NCc2ccc(F)cc2)cc1 | nt | 1.1 | -6 | -45 | nt | 1.4
CCCCOC(=O)c1ccc(NC(=O)Nc2ccc(OC)c(OC)c2)cc1 | 0.8 | 1.3 | -28 | -115 | 19 | 2.2*
